697 NFkB inh – inhibitors of the PMA/ionomycin-induced NF-kB reporter in 697 B cells | hit rate 0.33% among 330,000 | 697 B-cell NF-kB luciferase reporter, 16 h | inhibition, % at 4 µM; in the data active means inhibition above about 35%
Jurkat NFkB inh – inhibitors of the PMA/ionomycin-induced NF-kB reporter in Jurkat cells. PMA/ionomycin-induced NF-kB luciferase reporter, luminescence. inhibition, % at 4 µM. hit rate 0.53% among 330,000; in the data active means inhibition above about 50%
CHOP inhibitor – inhibitors of CHOP induction in ER stress response | CHO-K1 CHOP-promoter luciferase, tunicamycin-induced, 15-18 h | inhibition, % at 10 µM | hit rate 3.8% among 220,000 | AID 2732;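 active means compounds that reduced the stress-induced luciferase reporter signal by more than about 70% of percent inhibition, limit read from the data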
CHOP UPR activ – activators of apoptotic arm of unfolded protein response (CHOP). CHO-CHOP luciferase reporter, UPR activation, luminescence; percent of tunicamycin response over DMSO baseline. activation, % at 10 µM. hit rate 0.34% among 330,000. AID 449763;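 active means at 10 µM dose, activation of 40% or more, normalized to positive control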
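System: CHO-CHOP luciferase reporter cell line; amount: 500 cells/well; buffer or medium: F12 medium containing 10% fetal bovine serum; incubation: 6 h compound exposure at 37 °C after overnight seeding; measured by: luciferase luminescence after 10 min with Steady-Glo reagent; evaluation: % reporter activation, DMSO baseline versus tunicamycin full activation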
UPR XBP1 act – adaptive UPR (XBP1) activation. CHO-XBP1 luciferase reporter, IRE1-XBP1 UPR activation, luminescence; percent of tunicamycin response, DMSO as zero. activation, % at 20 µM. hit rate 0.33% among 330,000. AID 463104;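 active means versus positive control, 20 µM dose yields 30% or more activation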
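Material: CHO-XBP1 cells stably carrying IRE1-XBP1-driven luciferase reporter | Medium: F12 with 10% serum | Compound dosing: 20 µM single concentration, DMSO 1% | Incubation: Overnight seeding at 37 °C, 6 h compound treatment at 37 °C | Detection: Steady-Glo luminescence read | Read-out basis: % activation of reporter signal versus tunicamycin and DMSO controls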
Each line names hits and unclear results; the compound was inactive in the other large screens; ! = not active in a repeat. The entries come from a sample that favours hits as a whole.

CNC(=S)N=Nc1c(O)[nH]c2ccc(C(C)C)cc12	CHOP inhibitor 93 (no result: 697 NFkB inh, Jurkat NFkB inh, CHOP UPR activ, UPR XBP1 act)
Cc1cc2occ(CC(=O)N(CC(C)C)c3c(N)n(Cc4ccccc4)c(=O)[nH]c3=O)c2cc1C	none (no result: CHOP inhibitor)
CC(/C=N/NC(=O)c1cc(-c2ccc(C)s2)[nH]n1)=C\c1ccccc1	CHOP inhibitor 96
CC(/C=N/NC(=O)c1cc(C(C)(C)C)[nH]n1)=C\c1ccccc1	CHOP inhibitor 76
Cc1cc(C)cc(NC(=O)C2CCCN(c3nc(C)cc(C)n3)C2)c1 (centres undefined)	CHOP inhibitor 70.4
CC(C)(C)c1nn(-c2ccccc2)c2[nH]c(=O)c(CNCc3ccc4c(c3)OCO4)cc12	CHOP inhibitor 94
Cc1cccc(Oc2nc(-c3ccccn3)nc3ccccc23)c1	none
O=S(=O)(c1cc(O)ccc1O)c1cccc2c(S(=O)(=O)c3cc(O)ccc3O)cccc12	none (no result: CHOP inhibitor)
CC1=C(OC(=O)c2ccccc2)C(C)(C)C(c2ccc(Br)cc2)OC1=O (centres undefined)	CHOP inhibitor 91
O=C(O)c1ccc(S(=O)(=O)N2CCN(c3ccccn3)CC2)cc1	none (no result: CHOP inhibitor)
CCN(CC)C1=CC(=[N+]2CCCC2)CC(C)(C)C1	none
CCOc1ccc(N(CC(=O)Nc2ccc(C)c(C)c2)S(=O)(=O)c2c(C)noc2C)cc1	CHOP inhibitor 76
CC1C(c2ccccc2)N(C)C(c2ccccc2)CC1(O)c1ccccc1 (centres undefined)	CHOP inhibitor 85.1
Cc1c(CCC(=O)N[C@@H](CCCNC(N)=O)C(=O)O)c(=O)oc2cc3oc4c(c3cc12)CCCC4	none (no result: CHOP inhibitor)
CN(Cc1ccc(-n2cccn2)cc1)C(=O)c1cnn2c1NC(c1ccco1)CC2C(F)(F)F (centres undefined)	CHOP inhibitor 76 (no result: 697 NFkB inh, Jurkat NFkB inh, CHOP UPR activ, UPR XBP1 act)
CN(C(=O)COc1ccccc1C(=O)NCCOc1ccccc1)c1ccccc1	CHOP inhibitor 79
COc1ccccc1CC(=O)N1CCN(S(=O)(=O)c2ccccc2F)CC1	none (no result: CHOP inhibitor)
Cc1cc(NC(=O)C(C)SCC(=O)OC(C)C(=O)Nc2ccc(F)cc2Cl)no1 (centres undefined)	none (no result: CHOP inhibitor)
O=C(CN1CCN(S(=O)(=O)c2ccccc2)CC1)Nc1cccc(C(F)(F)F)c1	CHOP inhibitor 79
CSc1ccc(S(=O)(=O)NCC(=O)OCC(=O)N(C)C2CCCCC2)cc1[N+](=O)[O-]	none (no result: CHOP inhibitor)
CC(C)CN1C(=O)/C(=C(/C#N)C(=O)NC2CCCCC2)c2ccccc21	CHOP inhibitor 92.0
Cc1c(C(=O)Nc2c(F)cc(F)cc2Br)sc2ncn(CC(=O)N3CCCC3)c(=O)c12	none (no result: CHOP inhibitor)
C=CCn1c(SCC(O)Cn2c3ccccc3c3ccccc32)nnc1-c1ccco1 (centres undefined)	CHOP inhibitor 77.2
CS(=O)(=O)N(Cc1ccccc1Cl)c1ccc(C(=O)N2CCCC2)cc1	none (no result: CHOP inhibitor)
CC1CCCCC1NC(=O)c1cn(C)c2ccc(S(=O)(=O)N3CCCC3)cc2c1=O (centres undefined)	none
O=S(=O)(N1CCCCC1)N1CCN(CC(O)COc2ccc3cc(Br)ccc3c2)CC1 (centres undefined)	CHOP inhibitor 86.7
C=C[C@@H]1c2cc(C)ccc2N(S(=O)(=O)c2ccc(C)cc2)[C@H](c2ccc(OC(C)=O)cc2)C1(C#N)C#N	none (no result: CHOP inhibitor)
Cc1ccc2c(c1)C(c1ccncc1)=NNC(c1ccc(C(C)C)cc1)=N2	CHOP inhibitor 98 (no result: 697 NFkB inh, Jurkat NFkB inh, CHOP UPR activ, UPR XBP1 act)
OC(COC(c1ccc(Cl)cc1)c1ccc(Cl)cc1)CN1CCN(c2ccccn2)CC1 (centres undefined)	CHOP inhibitor 91.3
c1ccc(CN2CCOCC2)cc1	none
COCCCN1CN(S(=O)(=O)c2ccc(Cl)cc2)c2nc3ccccc3nc21	CHOP inhibitor 93.0
FC(F)(F)c1cccc(N2CCN(C(=S)NC3CCCCC3)CC2)c1	none
O=C(c1cnn2c(C(F)(F)F)cc(-c3cccs3)nc12)N1CCN(Cc2ccccc2)CC1	CHOP inhibitor 70
CC(C)CC(=O)Nc1cc2nn(-c3ccccc3)nc2cc1Cl	CHOP inhibitor 85
Cc1ccc(NC(=O)COc2ccc3oc4c(c3c2)CCCC4)nc1	CHOP inhibitor 76
CCCCOc1ccccc1Cn1c(=O)oc2ccccc21	CHOP inhibitor 88.2
CC(/C=N/NC(=O)NC1CCCCC1)=C\c1ccccc1	CHOP inhibitor 86
CCOc1ccccc1NC(=O)CN(c1cc(C)cc(C)c1)S(=O)(=O)c1c(C)noc1C	CHOP inhibitor 72
CCC1=Nc2cc(C(=O)NCc3ccco3)ccc2Sc2ccc(Cl)cc21	none
Oc1c(Br)cc(Br)cc1CNc1nccs1	none (no result: CHOP inhibitor)
Cc1ccc(-n2nnnc2C(Cl)c2nnnn2-c2ccc(C)cc2)cc1	CHOP inhibitor 91.1 (no result: 697 NFkB inh, Jurkat NFkB inh, CHOP UPR activ, UPR XBP1 act)
CC(C)(C)CC(C)(C)NC(=S)NC1CCN(Cc2ccccc2)CC1	CHOP inhibitor 71
CC(C)Cn1c(O)c(/C=C2\C=NN=C2c2ccccc2)sc1=S	CHOP inhibitor 71
O=C(Cn1cnc2c(NCc3ccccc3)ncnc21)NCCc1cc2ccccc2[nH]1	none (no result: Jurkat NFkB inh, CHOP inhibitor)
CN1C(=O)c2cccc(NCCCCCCN3C(=O)c4ccccc4C3=O)c2C1=O	CHOP inhibitor 71.1
CN1CCN(C(=O)c2cnn3c(C(F)(F)F)cc(-c4cccs4)nc23)CC1	none
O=C(N/N=C/c1cccc(C(F)(F)F)c1)C1CCN(c2ncc(C(F)(F)F)cc2Cl)CC1	CHOP inhibitor 83.2
Cc1ccc(-c2cc(C(=O)Nc3ccc(S(=O)(=O)Nc4cc(C)on4)cc3)c3ccccc3n2)c(C)c1	none
Cc1cccc(N=C2NC(=O)S/C2=C\c2ccco2)c1	CHOP inhibitor 72
COc1ccc(-c2csc(NC(=O)c3ccc(S(=O)(=O)N4CCc5ccccc5C4)cc3)n2)cc1	none
COC(=O)c1c(NC(=O)CSc2ncnc3[nH]ncc23)sc2c1CCC2	CHOP inhibitor 77
COC(=O)CN1C(=S)N(c2ccc(F)cc2)C(=O)C1CC(=O)Nc1ccc(F)cc1 (centres undefined)	none
O=C1CC(SC(=Nc2ccccc2)Nc2ccccc2)C(=O)N1c1ccc(Cl)c(Cl)c1 (centres undefined)	CHOP inhibitor 90.1
COc1cccc(Oc2nc(N)ncc2[N+](=O)[O-])c1	none (no result: CHOP inhibitor)
CCc1ccc(C2NC(=O)c3ccccc3O2)cc1 (centres undefined)	none (no result: CHOP inhibitor)
CC(C)n1c(NCc2ccccc2O)nc2ccccc21	none (no result: CHOP inhibitor)
C=CC[C@@H](CC(=O)N[C@H](CO)Cc1ccccc1)C(=O)N[C@H](COC(=O)[C@@H](CC=C)Cc1ccc(F)cc1)Cc1c[nH]c2ccccc12	none (no result: CHOP inhibitor)
CCn1cc(C(=O)O)c(=O)c2cc(F)c(N/N=C/c3ccccc3)cc21	CHOP inhibitor 103.1
N#CCSc1ccccc1NC(=O)COC(=O)CCN1C(=O)C2CC=CCC2C1=O (centres undefined)	none (no result: CHOP inhibitor)
CCSc1nc2c([nH]c3ccccc32)c(=O)n1C	CHOP inhibitor 77
O=C(COC(=O)CNC(=O)c1ccccc1)NCCCc1ccccc1	none (no result: CHOP inhibitor)
CCOc1ccc(Br)cc1C(=O)Nc1ccc(C(=O)NCC(C)C)cc1	CHOP inhibitor 83
CCNc1nc(SCC(=O)Nc2ccccc2)nc(N2CCOCC2)n1	none (no result: CHOP inhibitor)

Screening data as filed in PubChem.
